Converted amounts (≈) assume the structure as drawn.
Key:
GRIA1/CACNG2 = GRIA1/CACNG2 (Homo sapiens, UniProt P42261+Q9Y698); assay: Modulation of recombinant human GluA1 flop isoform/TARPgamma2 expressed in HEK293F cells assessed as blockade of glutamate-induced calcium flux by calcium 5/6 dye based FLIPR assay; type: cell-based
Outline: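 HEK-293 cells transiently expressing human GluA1o cotransfected with γ-2; FLIPR calcium-flux read-out; pIC50 reported; n = 1, run in triplicate.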

GRIA1/CACNG8 = GRIA1/CACNG8 (Homo sapiens, UniProt P42261+Q8WXS5); assay: Modulation of recombinant human GluA1 flop isoform/TARPgamma8 expressed in HEK293F cells assessed as blockade of glutamate-induced calcium flux by calcium 5/6 dye based FLIPR assay; type: cell-based
Outline: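 HEK-293 cells expressing a human GluA1o-γ-8 fusion construct; FLIPR calcium-flux read-out; pIC50 reported as mean and standard deviation of at least three assays run in triplicate.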

[1] = Hepatic extraction ratio in human liver microsomes at 1 uM measured after 60 mins in presence of NADPH by LC-MS/MS analysis; type: ADME, microsome; conditions: read-out: ERH
Outline: (§1)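 Human or rat liver microsomal stability at 1 μM; results expressed as extraction ratio, i.e. predicted hepatic clearance divided by species-specific hepatic blood flow.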

[2] = Hepatic extraction ratio in rat liver microsomes at 1 uM measured after 60 mins in presence of NADPH by LC-MS/MS analysis; type: ADME, microsome; conditions: read-out: ERH; outline: as §1
[3] = Apparent permeability across basolateral to apical side in MDCK-MDR1 cells at 5 uM measured after 60 mins by LC-MS/MS analysis; type: ADME, cell-based, Canis lupus familiaris; conditions: dog
Outline: (§2)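 Bidirectional apparent permeability measured in Madin–Darby canine kidney cells transfected with the MDR1 (P-gp) gene; Papp reported in ×10–6 cm/s.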

[4] = Apparent permeability across apical to basolateral side in MDCK-MDR1 cells at 5 uM measured after 60 mins by LC-MS/MS analysis; type: ADME, cell-based, Canis lupus familiaris; conditions: dog; outline: as §2
[5] = Thermodynamic solubility of the compound in simulated gastric fluid at pH 1.6 incubated under stirred condition for 3 days; type: physicochemical; conditions: read-out: Therm_solubility
Outline: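 Thermodynamic solubility (μM) determined in simulated gastric fluid at pH 1.6 and in fasted state simulated intestinal fluid at pH 6.5.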

[6] = Thermodynamic solubility of the compound in fasted state simulated intestinal fluid at pH 6.5 incubated under stirred condition for 3 days; conditions: read-out: Therm_solubility
[7] = Clearance in Sprague-Dawley rat at 1 mg/kg, iv administered as single dose by LC-MS/MS analysis; type: ADME, organism-based; conditions: in vivo
Outline: (§3)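 Single 1 mg/kg i.v. dose as a solution to Sprague–Dawley rats (n = 3/group); vehicle 20% HP-β-CD in one study series, 1:1 PEG400/H2O in the other; plasma PK parameters derived.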

[8] = Half life in Sprague-Dawley rat at 1 mg/kg, iv administered as single dose by LC-MS/MS analysis; type: ADME, organism-based; conditions: in vivo; outline: as §3
Homo sapiens = species: Homo sapiens; assay: Selectivity ratio of IC50 for recombinant human GluA1 flop isoform/TARPgamma2 expressed in HEK293F cells to IC50 for recombinant human GluA1 flop isoform/TARPgamma8 expressed in HEK293F cells; type: cell-based
Outline: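 Calcium-flux (FLIPR) inhibition in HEK-293 cells, giving pIC50 for each receptor. For γ-8, cells expressed a human GluA1o–γ-8 fusion construct, with at least three assays run in triplicate and reported as mean ± SD. For γ-2, cells expressed human GluA1-flop cotransfected with γ-2. The ratio compares the γ-2 IC50 with the γ-8 IC50.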

[9] = Volume of distribution at steady state in Sprague-Dawley rat at 1 mg/kg, iv administered as single dose by LC-MS/MS analysis; type: ADME, organism-based; conditions: in vivo, read-out: Vdss; outline: as §3
Rattus norvegicus [10] = assay: Ex vivo receptor occupancy at GluA/TARPgamma8 in Sprague-Dawley rat assessed as reduction in [3H]JNJ-56022486 receptor labeling in hippocampus at 10 mg/kg, po at Tmax by autoradiography relative to control; type: functional
Outline: (§4)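 Rats (Sprague–Dawley, n = 2/dose group) dosed orally with suspensions in 0.5% HPMC at 3 or 10 mg/kg; hippocampal GluA/γ-8 occupancy at Tmax by ex vivo autoradiography with [3H]12 radiotracer; brain (ng/g) and plasma (ng/mL) concentrations taken at Tmax.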

[11] = Protein binding in human plasma assessed as unbound fraction at 1 uM measured after 6 hrs by equilibrium dialysis method; type: ADME, cell-free
Outline: (§5)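 Human or rat plasma protein binding at 1 μM compound, expressed as fraction unbound (fub).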

[12] = Protein binding in rat plasma assessed as unbound fraction at 1 uM measured after 6 hrs by equilibrium dialysis method; type: ADME, cell-free; outline: as §5
Rattus norvegicus [13] = assay: Ex vivo receptor occupancy at GluA/TARPgamma8 in po dosed Sprague-Dawley rat assessed as plasma concentration causing 50% reduction in [3H]JNJ-56022486 receptor labeling in hippocampus at Tmax by autoradiography; type: functional, organism-based
Outline: (§6)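 Oral dose–response in Sprague–Dawley rats, n = 3/dose (8 doses in one study; vehicle 0.5% HPMC or 20% HP-β-CD); hippocampal occupancy measured at Tmax by ex vivo autoradiography using [3H]-12; EC50 expressed against plasma (ng/mL) or brain (ng/g) exposure, ED50 against dose.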

Rattus norvegicus [14] = assay: Ex vivo receptor occupancy at GluA/TARPgamma8 in po dosed Sprague-Dawley rat assessed as brain concentration causing 50% reduction in [3H]JNJ-56022486 receptor labeling in hippocampus at Tmax by autoradiography; type: functional, organism-based; outline: as §6
[15] = Fraction unbound in rat brain at 5 uM after 5 hrs by equilibrium dialysis method; type: ADME, tissue-based
Outline: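 Rat brain tissue binding, reported as fraction unbound, at 5 μM compound.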

Rattus norvegicus [16] = assay: Ex vivo receptor occupancy at GluA/TARPgamma8 in po dosed Sprague-Dawley rat assessed as reduction in [3H]JNJ-56022486 receptor labeling in hippocampus measured within 10 mins by autoradiography; type: functional
Rattus norvegicus [17] = assay: Ex vivo receptor occupancy at GluA/TARPgamma8 in Sprague-Dawley rat assessed as reduction in [3H]JNJ-56022486 receptor labeling in hippocampus at 3 mg/kg, po at Tmax by autoradiography relative to control; type: functional; outline: as §4
Rattus norvegicus [18] = assay: Ex vivo receptor occupancy at GluA/TARPgamma8 in po dosed Sprague-Dawley rat assessed as plasma concentration causing 50% reduction in [3H]JNJ-56022486 receptor labeling in hippocampus at ED50 at Tmax by autoradiography; type: functional, organism-based; outline: as §6
Rattus norvegicus [19] = assay: Ex vivo receptor occupancy at GluA/TARPgamma8 in po dosed Sprague-Dawley rat assessed as brain concentration causing 50% reduction in [3H]JNJ-56022486 receptor labeling in hippocampus at ED50 at Tmax by autoradiography; type: functional, organism-based; outline: as §6

Sequence of GRIA1/CACNG8 (P42261 whole entry, the tested form may be a part, canonical isoform): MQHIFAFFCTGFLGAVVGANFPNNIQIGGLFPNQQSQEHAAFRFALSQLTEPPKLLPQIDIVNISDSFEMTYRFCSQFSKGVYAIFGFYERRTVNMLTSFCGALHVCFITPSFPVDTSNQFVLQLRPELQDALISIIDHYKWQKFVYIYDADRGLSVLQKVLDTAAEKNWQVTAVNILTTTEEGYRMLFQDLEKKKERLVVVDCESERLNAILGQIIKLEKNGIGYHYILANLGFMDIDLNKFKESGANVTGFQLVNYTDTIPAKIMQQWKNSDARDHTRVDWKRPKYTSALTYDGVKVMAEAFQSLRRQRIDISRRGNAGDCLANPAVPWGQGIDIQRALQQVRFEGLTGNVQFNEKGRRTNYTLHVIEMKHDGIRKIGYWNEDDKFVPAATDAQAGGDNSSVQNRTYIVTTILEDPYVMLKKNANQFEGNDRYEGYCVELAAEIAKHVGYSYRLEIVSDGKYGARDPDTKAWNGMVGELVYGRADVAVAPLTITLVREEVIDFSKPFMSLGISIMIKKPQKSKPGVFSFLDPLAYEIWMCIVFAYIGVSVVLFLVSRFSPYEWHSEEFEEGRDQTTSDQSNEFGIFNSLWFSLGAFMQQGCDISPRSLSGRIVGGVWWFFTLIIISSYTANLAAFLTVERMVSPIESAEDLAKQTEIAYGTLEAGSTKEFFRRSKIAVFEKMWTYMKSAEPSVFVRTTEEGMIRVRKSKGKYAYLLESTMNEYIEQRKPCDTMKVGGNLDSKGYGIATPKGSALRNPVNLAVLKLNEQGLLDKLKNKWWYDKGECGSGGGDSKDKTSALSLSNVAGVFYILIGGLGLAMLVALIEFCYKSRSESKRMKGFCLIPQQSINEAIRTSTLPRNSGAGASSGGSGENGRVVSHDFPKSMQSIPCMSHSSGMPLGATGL
Sequence of GRIA1/CACNG8 (Q8WXS5 whole entry, the tested form may be a part, canonical isoform): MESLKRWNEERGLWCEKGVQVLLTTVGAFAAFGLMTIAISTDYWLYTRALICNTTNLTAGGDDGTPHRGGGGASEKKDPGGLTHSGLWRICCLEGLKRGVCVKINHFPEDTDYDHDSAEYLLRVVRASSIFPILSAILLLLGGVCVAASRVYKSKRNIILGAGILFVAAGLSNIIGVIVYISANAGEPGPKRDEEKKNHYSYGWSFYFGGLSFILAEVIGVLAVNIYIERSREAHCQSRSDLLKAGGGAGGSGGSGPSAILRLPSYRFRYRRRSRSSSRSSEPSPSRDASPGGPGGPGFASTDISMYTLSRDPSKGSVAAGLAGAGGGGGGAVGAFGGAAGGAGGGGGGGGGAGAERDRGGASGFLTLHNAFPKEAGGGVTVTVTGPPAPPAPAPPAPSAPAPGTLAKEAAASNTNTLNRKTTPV
Sequence of GRIA1/CACNG2 (P42261 whole entry, canonical isoform): as the sequence (P42261 whole entry, the tested form may be a part, canonical isoform) above
Sequence of GRIA1/CACNG2 (Q9Y698 whole entry, canonical isoform): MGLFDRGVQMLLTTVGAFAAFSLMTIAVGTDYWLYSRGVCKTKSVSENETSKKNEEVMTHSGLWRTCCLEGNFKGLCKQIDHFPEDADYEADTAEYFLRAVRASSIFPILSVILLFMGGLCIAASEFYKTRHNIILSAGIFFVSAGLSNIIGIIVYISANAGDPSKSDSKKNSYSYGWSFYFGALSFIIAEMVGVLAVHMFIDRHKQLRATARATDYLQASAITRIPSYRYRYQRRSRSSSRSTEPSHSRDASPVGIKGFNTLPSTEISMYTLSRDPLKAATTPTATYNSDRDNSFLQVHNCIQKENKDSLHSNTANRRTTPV

| SMILES | IC50 (GRIA1/CACNG2) [nM] | IC50 (GRIA1/CACNG8) [nM] | hepatic extraction ratio at 1 h, 1 µM [1] | hepatic extraction ratio at 1 h, 1 µM [2] | Papp B→A at 1 h, 5 µM [3] [×10⁻⁶ cm/s] | Papp A→B at 1 h, 5 µM [4] [×10⁻⁶ cm/s] | solubility thermodynamic at 72 h [5] [µM] | solubility thermodynamic at 72 h [6] [µM] | other results |
| --- | --- | --- | --- | --- | --- | --- | --- | --- | --- |
| Cc1cccc(C)c1-c1ccc2c(c1)CC(=O)N2 | > 10000 |  |  |  |  |  |  |  |  |
| COc1cccc(Cl)c1-c1ccc2[nH]c(=O)[nH]c2c1 | > 10000 | 126 | 0.3 | 0.6 | 50 | 26 | 19 (≈ 5.22 µg/mL) | 142 (≈ 39 µg/mL) |  |
| Cc1cc(-c2c(Cl)cncc2OC(F)F)cc2c1NC(=O)C2 | > 10000 |  | < 0.3 | 0.4 | 66 | 34 | 140 (≈ 45.5 µg/mL) | 64 (≈ 20.8 µg/mL) | clearance [7]: 19 mL/min/kg; half-life [8]: 1.2 h; Ratio IC50 (Homo sapiens): > 1000; Vd [9]: 1.9 L/kg; Occ (Rattus norvegicus [10]): 72% |
| Cc1cc(-c2c(Cl)cccc2OC(F)(F)F)cc2c1NC(=O)C2 | 10000 |  | 0.5 | 0.4 |  |  | < 4 | 55 (≈ 18.8 µg/mL) | clearance [7]: 28 mL/min/kg; fraction unbound at 6 h, 1 µM [11]: 0.3; fraction unbound at 6 h, 1 µM [12]: 0.6; half-life [8]: 1.9 h; EC50 (Rattus norvegicus [13]): 9 ng/mL (≈ 0.0263 µM); EC50 (Rattus norvegicus [14]): 71 ng/g; fraction unbound at 5 h, 5 µM [15]: 0.4; Ratio IC50 (Homo sapiens): > 1000; Vd [9]: 3.5 L/kg; ED50 (Rattus norvegicus [16]): 0.6 mg/kg; Occ (Rattus norvegicus [17]): 82%; EC50 (Rattus norvegicus [18]): 9 ng/mL (≈ 0.0263 µM); EC50 (Rattus norvegicus [19]): 71 ng/g |
| O=c1[nH]c2ccc(-c3c(Cl)cccc3OC(F)(F)F)cc2o1 |  | 2510 |  |  |  |  |  |  |  |
| N#CCc1cccc(Cl)c1-c1ccc2[nH]c(=O)[nH]c2c1 | > 10000 | 10 | < 0.3 | 0.6 | 70 | 6.6 | 26 (≈ 7.38 µg/mL) | 230 (≈ 65.3 µg/mL) |  |
| O=c1[nH]c2ccc(-c3c(Cl)cncc3Cl)cc2[nH]1 | > 10000 | 251 | < 0.3 | < 0.2 | 83 | 16 | 42 (≈ 11.8 µg/mL) | 52 (≈ 14.6 µg/mL) |  |
| N#Cc1cccc(Cl)c1-c1ccc2[nH]c(=O)[nH]c2c1 | > 10000 | 251 | < 0.3 | < 0.2 | 70 | 14 | < 4 | 5 (≈ 1.35 µg/mL) |  |

From ChEMBL document CHEMBL4196161, “Lead Optimization of 5-Aryl Benzimidazolone- and Oxindole-Based AMPA Receptor Modulators Selective for TARP γ-8” (ACS Med Chem Lett, 2018)
